The record followed here is ChEMBL document CHEMBL3352054, “Discovery of new 7-substituted-4-imidazolylmethyl coumarins and 4'-substituted-2-imidazolyl acetophenones open analogues as potent and selective inhibitors of steroid-11β-hydroxylase” (Eur J Med Chem, 2015).

For series [1], the target named is T1, CYP17 (steroid 17-alpha-hydroxylase/17,20 lyase) (Homo sapiens, UniProt P05093).
T1 sequence (P05093 whole entry): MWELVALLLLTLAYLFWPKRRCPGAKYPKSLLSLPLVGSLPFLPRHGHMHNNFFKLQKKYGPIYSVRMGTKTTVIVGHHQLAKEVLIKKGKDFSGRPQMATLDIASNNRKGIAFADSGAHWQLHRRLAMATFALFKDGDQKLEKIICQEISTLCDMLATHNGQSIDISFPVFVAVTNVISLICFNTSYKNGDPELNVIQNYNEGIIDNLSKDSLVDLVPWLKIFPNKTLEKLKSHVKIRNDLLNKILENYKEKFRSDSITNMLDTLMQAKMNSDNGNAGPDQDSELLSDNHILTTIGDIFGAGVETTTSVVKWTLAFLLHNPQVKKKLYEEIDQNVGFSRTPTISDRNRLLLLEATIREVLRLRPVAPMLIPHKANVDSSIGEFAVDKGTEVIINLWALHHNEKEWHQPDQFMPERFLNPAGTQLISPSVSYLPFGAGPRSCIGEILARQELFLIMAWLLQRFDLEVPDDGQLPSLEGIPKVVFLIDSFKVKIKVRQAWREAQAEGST
The series can be described thus: Inhibition of human CYP17 expressed in Escherichia coli using [3H]-progesterone substrate pre-incubated for 5 mins at 2.5 uM in presence of rat P450 reductase by HPLC method. Conditions: probe [3H]-progesterone. The method, boiled down:
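E. coli coexpressing human CYP17 and rat P450 reductase. Phosphate buffer pH 7.4 (MgCl2, EDTA, DTT) with an NADPH-generating system. Progesterone plus [3H]-progesterone, 24.95 μM + 0.05 μM final; inhibitor in DMSO. Preincubation 5 min at 37 °C, then enzyme added, 30 min at 37 °C. Stopped with HCl, ethyl acetate extraction. Percent inhibition from conversion versus uninhibited control.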

Series [2] has as its target T2, Cytochrome P450 11B2, mitochondrial (Homo sapiens, UniProt P19099).
T2 sequence (P19099 whole entry): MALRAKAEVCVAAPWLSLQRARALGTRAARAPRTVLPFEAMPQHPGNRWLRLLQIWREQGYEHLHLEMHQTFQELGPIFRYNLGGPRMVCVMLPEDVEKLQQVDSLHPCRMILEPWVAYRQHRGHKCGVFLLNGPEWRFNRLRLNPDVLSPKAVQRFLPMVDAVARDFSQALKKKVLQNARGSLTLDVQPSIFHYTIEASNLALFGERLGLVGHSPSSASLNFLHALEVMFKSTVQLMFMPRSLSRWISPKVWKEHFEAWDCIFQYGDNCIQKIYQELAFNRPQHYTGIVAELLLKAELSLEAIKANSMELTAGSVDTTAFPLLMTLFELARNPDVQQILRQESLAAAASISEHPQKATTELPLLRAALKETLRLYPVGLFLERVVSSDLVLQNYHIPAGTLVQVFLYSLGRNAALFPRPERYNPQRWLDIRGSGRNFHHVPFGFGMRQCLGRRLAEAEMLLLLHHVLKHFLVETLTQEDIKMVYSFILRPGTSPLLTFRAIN
Kind of series: Inhibition of human CYP11B2 expressed in hamster V79MZh11B2 cells using [1,2-3H]-11-deoxycorticosterone substrate incubated for 45 mins by HPLC method.

For series [3], the species on record is Homo sapiens. Kind of series: Selectivity index, ratio of IC50 for human placental microsomal CYP19 to IC50 for human CYP11B1.
Another series addresses T3, Aromatase (Homo sapiens, UniProt P11511).
T3 sequence (P11511 whole entry): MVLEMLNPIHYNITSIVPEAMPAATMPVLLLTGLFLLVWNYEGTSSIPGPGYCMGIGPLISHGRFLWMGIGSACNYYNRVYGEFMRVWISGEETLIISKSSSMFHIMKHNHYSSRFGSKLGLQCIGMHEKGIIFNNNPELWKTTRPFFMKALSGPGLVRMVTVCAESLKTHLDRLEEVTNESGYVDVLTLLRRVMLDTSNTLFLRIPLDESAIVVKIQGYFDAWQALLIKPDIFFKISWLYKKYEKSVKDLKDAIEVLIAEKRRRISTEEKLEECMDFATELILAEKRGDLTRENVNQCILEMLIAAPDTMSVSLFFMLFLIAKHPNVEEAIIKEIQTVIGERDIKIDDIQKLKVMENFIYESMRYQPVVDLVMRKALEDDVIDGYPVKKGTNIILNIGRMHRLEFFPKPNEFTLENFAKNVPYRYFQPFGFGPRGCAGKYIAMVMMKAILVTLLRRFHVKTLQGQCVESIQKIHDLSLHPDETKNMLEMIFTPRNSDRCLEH

The target of series [4] is T4, Cytochrome P450 11B1, mitochondrial (Homo sapiens, UniProt P15538).
T4 sequence (P15538 whole entry): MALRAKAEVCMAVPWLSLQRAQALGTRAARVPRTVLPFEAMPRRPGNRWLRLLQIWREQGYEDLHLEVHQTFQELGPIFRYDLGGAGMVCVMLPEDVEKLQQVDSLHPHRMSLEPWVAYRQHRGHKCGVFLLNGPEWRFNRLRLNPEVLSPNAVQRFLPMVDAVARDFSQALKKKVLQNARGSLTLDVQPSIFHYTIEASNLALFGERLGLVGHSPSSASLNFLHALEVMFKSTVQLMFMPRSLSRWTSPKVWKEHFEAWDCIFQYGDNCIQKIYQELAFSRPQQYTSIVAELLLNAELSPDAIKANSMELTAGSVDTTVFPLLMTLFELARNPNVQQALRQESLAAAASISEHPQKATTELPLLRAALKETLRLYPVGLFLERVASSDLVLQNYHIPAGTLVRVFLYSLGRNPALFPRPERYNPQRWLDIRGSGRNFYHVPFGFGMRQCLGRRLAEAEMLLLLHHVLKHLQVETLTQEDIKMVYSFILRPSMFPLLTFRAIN
The series can be described thus: Inhibition of human CYP11B1 expressed in hamster V79MZh11B1 cells using [1,2-3H]-11-deoxycorticosterone substrate incubated for 25 mins by HPLC method. Format: cell-based.

Series [5] is filed under the species Homo sapiens. The series can be described thus: Selectivity index, ratio of IC50 for human CYP11B2 to IC50 for human CYP11B1.

Regarding `O=c1cc(Cn2ccnc2)c2ccc(OCc3ccc([N+](=O)[O-])cc3)cc2o1`, in series [1], the inhibition – broadly, the percentage by which the read-out fell short of the control – at 2.5 µM is 1%. Moreover, the IC50 (usually the midpoint of a concentration-inhibition curve) in series [2] is 86 nM; against Aromatase it was 387 nM; in series [4], 111 nM. For the same compound, the Ratio IC50 in the series listed under Homo sapiens [3] amounted to 3.5; in the series filed under Homo sapiens [5], 0.78.
With `O=C(Cn1ccnc1)c1ccc(OCc2cccc([N+](=O)[O-])c2)cc1`, the inhibition at 2.5 µM in series [1] came to 5%. In addition, the results for the IC50 (in series [2]; on Aromatase; in series [4]) were 192 nM, 3710 nM and 24 nM, respectively. In addition, the Ratio IC50 came to 155 in the series filed under Homo sapiens [3] and 8 in the series filed under Homo sapiens [5].
Turning to `CCCOc1ccc(COc2ccc3c(Cn4ccnc4)cc(=O)oc3c2)cc1`, the inhibition at 2.5 µM in series [1] turned out to be 2%. Moreover, the IC50 came out at 77 nM in series [2], 477 nM at Aromatase and 63 nM in series [4]. The Ratio IC50 in the series listed under Homo sapiens [3] is 7.6; in the series listed under Homo sapiens [5], 1.2.
